Converted amounts (≈) assume the structure as drawn.
What was measured:
Assay type in all cases: functional, cell-based
Caco-2 = assay: Cytotoxicity against human Caco-2 cells after 48 hrs by MTT assay; details: Caco-2, 48 h
Method in brief: (§1)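 Cells seeded at 8000–10,000 viable cells/well and left 48 h to attach, then exposed to a range of compound concentrations for a further 48–96 h, depending on the cell line's cycle. After a PBS wash, MTT was added and the formazan was dissolved in DMSO. Absorbance was read at 550 nm against 690 nm reference. IC50 was obtained by linear regression from two independent experiments in triplicate (mean ± SD). Methotrexate served as reference.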

T47D = assay: Cytotoxicity against human T47D cells after 48 hrs by MTT assay; method in brief: as §1
HT-29 = assay: Cytotoxicity against human HT-29 cells after 48 hrs by MTT assay; details: HT-29, 48 h; method in brief: as §1

SMILES | IC50 (Caco-2) | IC50 (T47D) | IC50 (HT-29)
O=C(Cc1ccccc1Cl)NCc1ccc(-c2nc(C(=O)N3CCCCC3)cs2)cc1 | 12.8 µg/mL (≈ 28.1 µM) | 24.3 µg/mL (≈ 53.4 µM) | 26.8 µg/mL (≈ 59 µM)
O=C(Cc1cccc(Cl)c1)NCc1ccc(-c2nc(C(=O)N3CCCCC3)cs2)cc1 | 155 µg/mL (≈ 341 µM) | 37.6 µg/mL (≈ 82.9 µM) | 64.3 µg/mL (≈ 142 µM)
O=C(Cc1ccc(Cl)cc1)NCc1ccc(-c2nc(C(=O)N3CCCCC3)cs2)cc1 | 89.9 µg/mL (≈ 198 µM) | 11.8 µg/mL (≈ 26 µM) | 5.37 µg/mL (≈ 11.8 µM)
O=C(Cc1ccccc1F)NCc1ccc(-c2nc(C(=O)N3CCCCC3)cs2)cc1 | 18.1 µg/mL (≈ 41.4 µM) | 18.8 µg/mL (≈ 43 µM) | > 1000 µg/mL
O=C(Cc1cccc(F)c1)NCc1ccc(-c2nc(C(=O)N3CCCCC3)cs2)cc1 | 4.32 µg/mL (≈ 9.87 µM) | 2.02 µg/mL (≈ 4.62 µM) | 9.84 µg/mL (≈ 22.5 µM)
O=C(Cc1ccc(F)cc1)NCc1ccc(-c2nc(C(=O)N3CCCCC3)cs2)cc1 | 114 µg/mL (≈ 260 µM) | 14.2 µg/mL (≈ 32.4 µM) | 52 µg/mL (≈ 119 µM)
O=C(Cc1ccc(Br)cc1)NCc1ccc(-c2nc(C(=O)N3CCCCC3)cs2)cc1 | 52 µg/mL (≈ 104 µM) | 29.5 µg/mL (≈ 59.1 µM) | 45.3 µg/mL (≈ 90.8 µM)
COc1ccccc1CC(=O)NCc1ccc(-c2nc(C(=O)N3CCCCC3)cs2)cc1 | 28.1 µg/mL (≈ 62.4 µM) | 6.83 µg/mL (≈ 15.2 µM) | 4.46 µg/mL (≈ 9.92 µM)
COc1cccc(CC(=O)NCc2ccc(-c3nc(C(=O)N4CCCCC4)cs3)cc2)c1 | 41.1 µg/mL (≈ 91.4 µM) | 40.3 µg/mL (≈ 89.6 µM) | 447 µg/mL (≈ 995 µM)
COc1ccc(CC(=O)NCc2ccc(-c3nc(C(=O)N4CCCCC4)cs3)cc2)cc1 | 1.88 µg/mL (≈ 4.18 µM) | 21.6 µg/mL (≈ 48 µM) | > 1000 µg/mL
CN(Cc1cnc2nc(N)nc(N)c2n1)c1ccc(C(=O)N[C@@H](CCC(=O)O)C(=O)O)cc1 [METHOTREXATE] | 0.32 µg/mL (≈ 0.704 µM) | 0.16 µg/mL (≈ 0.352 µM) | 0.23 µg/mL (≈ 0.506 µM)

Source: ChEMBL document CHEMBL1275323, “Synthesis and biological evaluation of 2-phenylthiazole-4-carboxamide derivatives as anticancer agents” (Eur J Med Chem, 2010)
